From PubChem BioAssay
Shown are actives, neighbours in structure and some others; about 3.5% of the full set was active somewhere.
MrgX1 agonist – human MrgX1 receptor agonism, primary screen; Q96LB2; MrgX1-HEK293 cells, Fluo-4 calcium fluorescence, agonist mode; hits give high values; B-score at 10 µM; 0.44% of 310,000 active; AID 588627;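 active means calcium response B-score plate-corrected fluorescence ratio at least 3 library SD, with starting fluorescence B-score inside 5 SD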
Target sequence (Q96LB2 whole entry, looked up): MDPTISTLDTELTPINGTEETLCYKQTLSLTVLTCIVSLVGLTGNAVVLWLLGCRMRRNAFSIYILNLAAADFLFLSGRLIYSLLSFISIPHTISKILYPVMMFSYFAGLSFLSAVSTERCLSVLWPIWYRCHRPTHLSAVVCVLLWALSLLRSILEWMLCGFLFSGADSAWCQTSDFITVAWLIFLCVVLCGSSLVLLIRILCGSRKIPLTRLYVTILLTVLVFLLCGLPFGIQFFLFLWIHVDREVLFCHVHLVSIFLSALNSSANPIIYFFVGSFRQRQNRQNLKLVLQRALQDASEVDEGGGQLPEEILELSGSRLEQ
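times = overnight plating, then 30 min 37 °C plus 30 min room-temperature dye loading | assay system = stable human MrgX1 HEK293 cell line | input = fifteen thousand cells per well | signal = kinetic calcium dye fluorescence, Fluo-4 NW | dosing = compound delivered in addition one of three | read-out = B-scored fluorescence response ratio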
MrgX1 PAM – human MrgX1 positive allosteric modulation, primary screen | MrgX1-HEK293, Fluo-4 calcium flux, FDSS; hits give high values | B-score at 10 µM | 0.63% of 310,000 active;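 active means plate-corrected calcium response at least 3 library SD above typical, normal starting fluorescence, not activating the receptor alone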;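 further: compound read alongside a low EC10 to EC30 dose of BAM8-22 agonist; peak minus trough fluorescence over baseline measured at the second addition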
RGS4 inh – human RGS4 inhibition; 0.45% of 310,000 active; HEK293 M3R/RGS4 inducible, Fluo-4 calcium flux; hits give high values; triggered by carbachol at its EC20; B-score at 10 µM; AID 463165; P49798;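 active means B-score, a plate-corrected calcium signal, over three deviations above library mean, with baseline fluorescence within five deviations of library mean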;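 further: RGS4 expression induced by doxycycline in cells with stable M3 receptor; B-score is computed from the integrated fluorescence ratio over baseline after carbachol; higher B-score means a larger calcium signal and so more RGS4 inhibition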
Target sequence (P49798 whole entry, looked up): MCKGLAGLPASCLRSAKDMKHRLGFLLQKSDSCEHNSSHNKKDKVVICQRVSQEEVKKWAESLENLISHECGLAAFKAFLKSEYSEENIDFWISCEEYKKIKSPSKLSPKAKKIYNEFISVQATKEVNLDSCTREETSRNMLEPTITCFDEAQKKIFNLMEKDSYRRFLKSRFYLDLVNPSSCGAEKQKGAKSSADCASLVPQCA
RGS4 pot – potentiators or activators of RGS4 | B-score at 10 µM | AID 463111 | 0.92% of 310,000 active | HEK293 M3R/inducible RGS4, carbachol calcium flux Fluo4; hits give low values;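 active means B-score of the integrated calcium signal more than 4 SD below the library mean, with starting fluorescence not abnormally high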;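 further: negative B-score means reduced calcium response which marks RGS4 activation or potentiation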
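test system = HEK293 cells with stable M3R and inducible RGS4 | schedule = recording 10 s baseline at 1 Hz, 100 s post-agonist | technique = Fluo4-AM (2 µM) calcium-flux fluorescence, kinetic read | measure = Agonist-evoked peak-minus-minimum fluorescence over baseline, integrated ratio, B score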
MrgX1 antag – antagonists of human MrgX1 receptor | MRGX1-HEK293 calcium flux, Fluo-4, BAM8-22 antagonism; hits give low values | Q96LB2 | B-score at 10 µM | 1.3% of 310,000 active;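 active means calcium-response B-score plate-corrected more than 3 library SD below zero, starting fluorescence within 5 deviations, no agonist response on first addition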;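 further: peak minus trough fluorescence over baseline after final BAM8-22 challenge near maximal dose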
MrgX1 antag conf – reconfirmed antagonist of human MrgX1 receptor signaling; 19% of 2,300 active; remaining BAM8-22 calcium response % of control (hits give low values), % at 10 µM; MrgX1-HEK293, BAM8-22 calcium flux, Fluo-4; hits give low values; shares compounds with MrgX1 antag;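 active means remaining agonist calcium response no higher than 100% minus 3 SD of agonist-only control wells, with starting fluorescence near control levels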;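 further: agonist BAM8-22 given at a near maximal EC90 to ECmax level; peak minus minimum fluorescence divided by baseline after agonist addition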
HEK293 Ca flux – MrgX1 antagonist counter-screen hit in parental HEK293 cells. shares compounds with MrgX1 antag. Fluo-4 calcium fluorescence, FDSS. fluorescence ratio F(max-min)/F0 at 10 µM. 2% of 4,000 active;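 active means duplicate-averaged calcium fluorescence ratio at least three times the standard deviation of buffer wells, a nonspecific response in parental cells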
HEK293 Ca counter – counter-screen for MrgX1 allosteric activators: effect in parental HEK293 cells | shares compounds with MrgX1 antag | 0.4% of 4,000 active | fluorescence ratio F(max-min)/F0 at 10 µM | parental HEK293 calcium flux, Fluo-4 fluorescence ratio; hits give high values;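 active means calcium fluorescence ratio, averaged over duplicates, at least 3 SD of the buffer-well ratio, meaning a nonspecific response in receptor-free cells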;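 further: untransfected parental HEK293 lacking MrgX1 used as counterscreen for MrgX1 allosteric activators; fluorescence change taken during the second addition on a kinetic imager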
HEK293 Ca cntr2 – activity in parental HEK293 cells lacking MrgX1 receptor; AID 624115; shares compounds with MrgX1 antag; fluorescence ratio F(max-min)/F0 at 10 µM; 8.7% of 4,000 active; Fluo-4 calcium fluorescence (FDSS); hits give high values;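 active means calcium fluorescence ratio at least three times the spread of buffer wells, meaning a non-specific response in parental cells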
Numbers without * were called inactive; i = inactive; . = not tested or not shown.

SMILES | MrgX1 agonist | MrgX1 PAM | RGS4 inh | RGS4 pot | MrgX1 antag | MrgX1 antag conf | HEK293 Ca flux | HEK293 Ca counter | HEK293 Ca cntr2
CC1=C(C#N)CCC(=O)N1Cc1ccc(C)cc1 | i | i | i | i | -7.71* | i | i | i | i
Cc1cc(C)cc(N(CC(=O)N2CCc3ccccc32)S(=O)(=O)c2c(C)noc2C)c1 | i | i | i | i | -7.25* | i | i | i | i
O=C(Nc1nc2ccccc2[nH]1)c1ccc(Cl)cc1 | i | i | i | i | i | . | . | . | .
CSc1n[nH]c(NC(C)=O)n1 | i | i | i | i | i | . | . | . | .
CC1(C)CC(=O)C(C=Nc2cc(C(=O)c3ccccc3)ccc2N)=C(O)C1 | i | i | i | i | -6.79* | 73.4%* | i | i | i
COc1ccc(OCc2nc3ccc(S(=O)(=O)Nc4ccccc4Cl)cc3[nH]2)cc1 | i | i | i | i | -6.12* | i | i | i | i
O=C(COc1ccc(Cl)cc1)NCCNC(=O)c1ccccn1 | i | i | i | i | i | . | . | . | .
[N-]=[N+]=CC(=O)C(c1ccccc1)(c1ccccc1)c1ccccc1 | i | i | i | i | i | . | . | . | .
Cc1cc(N2CCOCC2)n2ncc(-c3ccccc3)c2n1 | i | i | i | i | i | . | . | . | .
Cc1cc(C)cc(NC(=O)C2CCN(S(=O)(=O)c3ccc4[nH]c(=O)ccc4c3)CC2)c1 | i | i | i | i | -6.36* | i | i | i | i
O=C(O)c1ccc(/C=C2/SC(=S)N(Cc3ccccc3)C2=O)cc1 | i | i | i | i | i | . | . | . | .
CCN1CCN(C(=O)CN(c2cc(OC)ccc2OC)S(C)(=O)=O)CC1 | i | i | i | i | i | . | . | . | .
Cc1c(Cl)cccc1NC(=S)NCCCN(C)C | i | i | i | i | -5.52* | i | i | i | i
COc1ccc(CCCC(=O)Nc2ccc(F)cc2)cc1 | i | i | i | i | i | . | . | . | .
COCC(=O)Nc1nnc(COc2ccc(Cl)cc2)s1 | i | i | i | i | -7.07* | i | i | i | i
O=[N+]([O-])c1ccc2ccn(C3OCC(O)C(O)C3O)c2c1 (stereo not drawn) | i | i | i | i | i | . | . | . | .
O=C1N(Cc2cccnc2)C[C@@H]2C[C@@H](c3cccc(OC4CCCC4)c3)N3CCC[C@@]123 | i | i | i | i | i | . | . | . | .
CC(=O)Nc1ccc(NS(=O)(=O)C(F)(F)F)cc1 | i | i | i | i | -8.72* | i | i | i | i
N#Cc1ccc(-c2nc3cc(Cl)ccc3c(=O)n2O)cc1 | i | i | i | i | i | . | . | . | .
O=Nc1c(-c2c(O)[nH]c3cc(Br)ccc23)[nH]c2ccccc12 | i | i | i | i | i | . | . | . | .
N/C(=N\OC(=O)c1ccc(=O)n(Cc2ccc(Cl)cc2)c1)c1ccccn1 | i | i | i | i | i | . | . | . | .
Cc1ccc(C(=O)COC(=O)CCN2C(=O)C3C4C=CC(C5CC45)C3C2=O)cc1 (stereo not drawn) | i | i | i | i | i | . | . | . | .
CC(C)(C)n1nnnc1C(c1cc2cc3c(cc2[nH]c1=O)OCO3)N1CCN(c2ccccc2)CC1 (stereo not drawn) | i | i | i | i | -6.96* | i | i | i | i
COC(=O)c1cc(NC(=O)c2ccc(-c3ccccc3)cc2)ccc1Cl | i | i | i | i | -8.14* | i | i | i | i
CN(C)CCN(CC1CCCN(Cc2ccccc2F)C1)C(=O)c1ccc(F)cc1 (stereo not drawn) | i | i | i | i | i | . | . | . | .
SMILES | MrgX1 agonist | MrgX1 PAM | RGS4 inh | RGS4 pot | MrgX1 antag | MrgX1 antag conf | HEK293 Ca flux | HEK293 Ca counter | HEK293 Ca cntr2
Cc1n[nH]c(=O)c2c(NC(=O)CSc3nnc(-c4ccncc4)n3C)oc(C)c12 | i | i | i | i | -7.07* | i | i | i | i
COCCNC(=O)c1cc2c(s1)-c1ccc(Cl)cc1SC2 | i | i | i | i | i | . | . | . | .
COc1ccccc1CNC(=O)COC(=O)C1CCN(c2ccc(C(F)(F)F)cn2)CC1 | i | i | i | i | -7.65* | i | i | i | i
CCN(CC)CCNC(=O)c1ccc(NC(=O)Cc2ccccc2F)cc1 | i | i | i | i | i | . | . | . | .
Cc1cccc(NC(=O)CNC(=O)c2ccc3c(c2)OCO3)n1 | i | i | i | i | -9.44* | i | i | i | i
COc1ccc(N2CC(O)=C(c3nc(-c4ccc(F)cc4)cs3)C2=N)cc1OC | i | i | i | i | -6.75* | i | i | i | i
COc1cccc(CN(C(=O)c2ccco2)C2CCS(=O)(=O)C2)c1 (stereo not drawn) | i | i | i | i | -4.76* | i | i | i | i
COC(=O)c1cccc(S(=O)(=O)N2CCCC2)c1 | i | i | i | i | -5.86* | i | i | i | i
Cc1ccc(NC(=O)Nc2ccc(F)cc2)cc1Cl | i | i | i | i | -6.07* | 71.2%* | i | i | i
CN1CCN(S(=O)(=O)c2ccc(NC(=O)Cc3cccs3)cc2)CC1 | i | i | i | i | -4.67* | i | i | i | 50.9*
O=C1CCCC2=C1C(c1ccccc1)C1C(=O)c3ccccc3C1=N2 (stereo not drawn) | i | i | i | i | i | . | . | . | .
O=c1c2ccccc2nc(N2CCN(c3ccccc3)CC2)n1Cc1ccccc1 | i | i | i | i | i | . | . | . | .
COc1ccc(CCC(=O)Nc2ccc(Cl)c(S(=O)(=O)N3CCCC3)c2)cc1 | i | i | i | i | -5.94* | 78.1%* | i | i | i
COC(=O)C(NC(=O)c1ccccc1)c1ccccc1 (stereo not drawn) | i | i | i | i | -9.39* | i | i | i | i
CCOCCCn1c(SCC(=O)Nc2oc(C)c3c(C)n[nH]c(=O)c23)nnc1-c1ccncc1 | i | i | i | i | i | . | . | . | .
